Results gathered from unrelated publications.
Each line is one published result; the experiments were not run side by side.
Target: Serine/threonine-protein kinase PAK 6 (PAK6, Homo sapiens, UniProt Q9NQU5)

C[C@@H]1CCN(c2nccc(-c3cnn4ncccc34)n2)C1  remaining binding (binding; 1 µM): 87%
c1ccc(N2CCN(Cc3nc4ccccc4[nH]3)CC2)nc1  remaining binding (cell-free assay; competition with immobilised ligand; 1 µM): 100%
COc1cnc(Nc2cccc(S(N)(=O)=O)c2)nc1N1CCN(c2ccccc2)CC1  remaining binding (binding; competition with immobilised ligand; 1 µM): 100%
N[C@@H]1CCN(c2nccc(-c3cnn4ncccc34)n2)C1  remaining binding (binding; 1 µM): 100%
Cc1cnc(Nc2ccc(C(=O)N3CCC(N4CCCC4)CC3)cc2)nc1-c1cc2ccccc2s1  remaining binding (binding; competition with immobilised ligand; 1 µM): 63%
Nc1ncc2c(n1)-c1c([nH]c3ccc(C#CC4CC4)cc13)CCCC2  remaining binding (binding; competition with immobilised ligand; 1 µM): 94%
CN(CCCC(F)(F)F)c1nccc(-c2cnn3ncccc23)n1  remaining binding (binding; 1 µM): 100%
CNC(=O)[C@@H]1CC[C@@H](n2c(-c3ccc4cnccc4c3)nc3ccc(C(=O)NCc4cccc(C(N)=O)c4)cc32)C1  remaining binding (binding; competition with immobilised ligand; 1 µM): 100%
COc1ccnn2ncc(-c3ccnc(N(C)C)n3)c12  remaining binding (binding; 1 µM): 97%
CS(=O)(=O)N1CCCC(NC(=O)[C@H](CCC2CCCCC2)NC(=O)c2ccc(CNC(=O)c3cnc4ccccn34)cc2)C1 (stereo partly drawn)  remaining binding (cell-free assay; competition with immobilised ligand; 0.1 µM): 100%
CN(C)c1nccc(-c2cnc3ncccn23)n1  remaining binding (binding; 1 µM): 98%
O=C(c1ccc(Nc2nccc(-c3cc4ccccc4s3)n2)cc1)N1CCC(N2CCCC2)CC1  remaining binding (binding; competition with immobilised ligand; 1 µM): 100%
C[C@@H](c1ccc(-n2cnc3c(N)ncnc32)cc1)N1CCc2nn(C)c(Cc3ccccc3)c2C1=O  remaining binding (binding; competition with immobilised ligand; 0.1 µM): 96%
CO[C@@H](C)c1c(Nc2ccc([C@@H](N(C)C(=O)C3CCS(=O)(=O)CC3)C(F)(F)F)cc2)cnc2cc(Cl)nn12  remaining binding (cell-free assay; competition with immobilised ligand; 1 µM): 100%
O=C(NCCCN1CCOCC1)c1ccc(Nc2nccc(-c3cc4ccccc4s3)n2)cc1  remaining binding (binding; competition with immobilised ligand; 1 µM): 90%
CN(C(=O)c1ccccc1)c1cc(N(C)c2ccc3c(c2)CCc2ccc(C(=O)NCCN4CCOCC4)cc2C3=O)ccc1F  remaining binding (cell-free assay; competition with immobilised ligand; 1 µM): 100%
O=C(Nc1c[nH]nc1C(=O)NC1CCNCC1)c1cc(F)cc(F)c1  remaining binding (binding; competition with immobilised ligand; 1 µM): 100%
Cc1noc([C@H]2C[C@@H](c3ccc(C(F)(F)F)cc3)CN(C(=O)N3CCS(=O)(=O)C3)C2)n1  remaining binding (cell-free assay; competition with immobilised ligand; 1 µM): 100%
c1cncc(-c2cccc(Nc3nccc(NC4CCCCC4)n3)c2)c1  remaining binding (binding; competition with immobilised ligand; 10 µM): 60%
F[C@@H]1CCN(c2nccc(-c3cnn4ncccc34)n2)C1  remaining binding (binding; 1 µM): 100%
CN(C)C(=O)Cn1cc(-c2nc(C3(c4ccc(-c5cnc(N)nc5)cc4)CC3)no2)cn1  remaining binding (cell-free assay; competition with immobilised ligand; 1 µM): 100%
